CHT block – human CHT choline transport inhibition. 310,000 compounds, 0.86% hits. CHT-expressing cells, membrane potential dye, choline response; active compounds read low. Q9GZV3. AID 488975. B-score at 10 µM;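 active = B-score over 3 SD under the library average, and starting fluorescence ratio not unusually high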;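 note: choline stimulus applied at its EC90 after an EC20 pre-addition; B-score computed on integrated fluorescence ratio after choline addition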
ANO1 activ – activators or potentiators of mouse TMEM16A chloride channel | Q8BHY3 | HEK293 TMEM16A/YFP-H148Q/I152L, iodide quench fluorescence; active compounds read low | B-score at 10 µM | 340,000 compounds, 0.3% hits;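 active = fluorescence-ratio B-score plate-corrected deviation score at least 3 library SD below zero, with starting fluorescence score within 5 deviations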;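 note: channel opened by trigger with iodide after compound preincubation; score built on the fluorescence ratio of max minus min over baseline; more negative score means more quench and so TMEM16A activation or potentiation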
Target sequence (Q8BHY3 whole entry, looked up): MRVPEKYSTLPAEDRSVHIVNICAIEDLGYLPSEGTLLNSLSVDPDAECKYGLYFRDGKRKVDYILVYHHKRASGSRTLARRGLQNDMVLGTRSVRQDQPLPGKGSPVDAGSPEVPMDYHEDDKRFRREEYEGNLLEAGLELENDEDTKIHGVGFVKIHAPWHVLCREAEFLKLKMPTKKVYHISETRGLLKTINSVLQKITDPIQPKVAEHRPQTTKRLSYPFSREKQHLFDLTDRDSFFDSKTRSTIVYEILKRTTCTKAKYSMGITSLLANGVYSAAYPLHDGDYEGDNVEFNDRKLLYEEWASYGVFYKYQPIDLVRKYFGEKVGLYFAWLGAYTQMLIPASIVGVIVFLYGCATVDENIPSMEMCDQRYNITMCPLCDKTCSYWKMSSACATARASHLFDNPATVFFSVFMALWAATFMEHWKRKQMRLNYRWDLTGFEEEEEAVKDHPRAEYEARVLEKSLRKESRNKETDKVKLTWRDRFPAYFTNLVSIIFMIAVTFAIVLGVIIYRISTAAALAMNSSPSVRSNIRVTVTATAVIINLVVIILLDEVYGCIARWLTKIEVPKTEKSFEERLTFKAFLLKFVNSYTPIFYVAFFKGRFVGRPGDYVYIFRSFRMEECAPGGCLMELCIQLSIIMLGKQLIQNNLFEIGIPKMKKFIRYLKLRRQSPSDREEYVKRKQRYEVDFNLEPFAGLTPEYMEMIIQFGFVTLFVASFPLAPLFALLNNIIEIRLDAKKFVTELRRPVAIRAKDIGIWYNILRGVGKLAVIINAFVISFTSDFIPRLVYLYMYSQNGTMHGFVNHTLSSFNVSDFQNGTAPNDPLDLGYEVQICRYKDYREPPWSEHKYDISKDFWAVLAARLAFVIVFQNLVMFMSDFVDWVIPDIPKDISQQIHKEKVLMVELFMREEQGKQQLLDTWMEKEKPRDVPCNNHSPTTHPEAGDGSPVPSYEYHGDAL
ANO1 block – mouse TMEM16A channel inhibition, primary screen. HEK293 TMEM16A/YFP iodide influx fluorescence, ionomycin. normalized B-score (activity score, 25-100; higher = stronger inhibition) at 10 µM. 310,000 compounds, 1.2% hits;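 active = ratio plate-corrected score three or more library SD toward inhibition, starting fluorescence score within five deviations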;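 note: score derived from kinetic fluorescence span divided by baseline fluorescence per well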
CHT PAM – human CHT allosteric activation; Q9GZV3; CHT-expressing cells, membrane potential dye, choline EC20; active compounds read high; LV-AA mutant CHT in HEK293 cells; B-score at 10 µM; 310,000 compounds, 0.49% hits; AID 488977;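 active = initial fluorescence not abnormally high and integrated response B-score, plate-corrected, over 3 SD above library mean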
IMP-1 inh – blocks Pseudomonas aeruginosa IMP-1 metallo-beta-lactamase; purified IMP-1, nitrocefin hydrolysis, epi-absorbance fluorescence; inhibition, % at 5.6 µM; 290,000 compounds, 0.45% hits; AID 1556;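 active = inhibition above the mean plus 3 SD of all compounds in the same screening run, cut at about 4.5% in these data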;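 note: 0% = IMP-1 with DMSO and 100% = DMSO wells lacking enzyme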
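System: purified IMP-1; amount: IMP-1 0.2 nM before substrate addition; compound: single dose, 5.6 µM; times: 25 °C, 15 min preincubation, 25 min reaction; signal: Epi-absorbance via hydrolysed-nitrocefin quenching of white-plate fluorescence, 480/530 nm, EDTA stop; benchmarks: DMSO with and without IMP-1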
VIM-2 inhibitor – inhibitors of Pseudomonas aeruginosa VIM-2 metallo-beta-lactamase; purified VIM-2, nitrocefin hydrolysis, epi-absorbance fluorescence; inhibition, % at 5.6 µM; 290,000 compounds, 0.89% hits; AID 1527;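 active = inhibition above the mean of all tested compounds plus 3 SD, cutoff set per screening run, cut at about 7.5% in these data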;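 note: red hydrolysis product quenches plate fluorescence so inhibitors raise well fluorescence; 0% = enzyme with DMSO and 100% = DMSO without enzyme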
TMEM16A reconf – TMEM16A (mouse) chloride channel inhibition, re-confirmation. inhibition, % at 10 µM. shares compounds with ANO1 block. HEK293 TMEM16A/YFP-H148Q, iodide quench fluorescence; ionomycin added to raise cell calcium. 2,300 compounds, 39% hits;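 active = mean duplicate percent inhibition, scaled so buffer wells are 0 and the reference blocker 100, over three buffer SD above buffer mean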
HEK293 Ca mobil – calcium mobilization counter-screen hit for TMEM16A inhibitor series; shares compounds with ANO1 block; calcium response (% of ionomycin), % at 10 µM; TMEM16A/YFP HEK293, Fluo4 calcium mobilization; 2,300 compounds, 2% hits; AID 652231;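 active = duplicate-averaged calcium signal over 20% of the ionomycin maximum, relative to buffer baseline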;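 note: each well's signal is peak minus trough fluorescence divided by its pre-addition baseline; 0% = buffer wells and 100% = ionomycin wells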
YFP-HEK293 quench – acts in parental YFP-HEK293 cells lacking TMEM16A, counter-screen; shares compounds with ANO1 block; iodide YFP quench, ionomycin; YFP ratio F(max-min)/F0 at 10 µM; 2,300 tested, under 10 active;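 active = yellow fluorescent protein signal ratio exceeding the buffer control mean by over 5 SD of those controls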;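 note: ratio is mean of duplicate wells from kinetic YFP trace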
ClC-1 rat inh – rat ClC-1 inhibition, TMEM16A specificity screen. shares compounds with ANO1 block. ratio percent, % at 10 µM. CHO ClC-1-YFP, iodide influx fluorescence quench; iodide control reads 0, buffer control 100. 2,300 tested, under 10 active;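 active = duplicate-mean ratio percent above the mean of iodide-only control wells, which defines zero, plus 5 of their SD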;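 note: higher percent means stronger block of ClC-1 iodide influx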
The depositor's hits bear a star; i = inactive; x = no result given. An excerpt weighted towards active compounds, which were near 3.4% of everything screened.

SMILES | CHT block | ANO1 activ | ANO1 block | CHT PAM | IMP-1 inh | VIM-2 inhibitor | TMEM16A reconf | HEK293 Ca mobil | YFP-HEK293 quench | ClC-1 rat inh
CC(=O)NS(=O)(=O)c1ccc(NC(=O)c2ccc(S(=O)(=O)N3CCCC3)cc2)cc1 | x | i | x | x | x | x | x | x | x | x
CC1(C)CC(NC(=O)COc2ccc3ccc(=O)oc3c2)CC(C)(C)N1 | i | i | i | i | -1.4 | -2.9 | x | x | x | x
O=C(Nc1ccc(S(=O)(=O)Nc2ccc(F)cc2)cc1)c1ccc(CN2CCOCC2)cc1 | i | i | 25* | i | -4.2 | -5.2 | 39.0%* | i | -0.903 | -15.0
CS(=O)(=O)c1ccc(Sc2nc3ccccc3[nH]2)c([N+](=O)[O-])c1 | i | i | i | i | -3.5 | -2.3 | i | i | -0.921 | 2.0
O=C(NCC1CCCO1)c1sc(=S)n2c1[nH]c(=O)c1ccc(C(=O)N3CCCCC3)cc12 (configuration not stated) | i | i | i | i | -3.1 | 6.0 | x | x | x | x
O=C(Nc1cc(C(F)(F)F)ccc1N1CCCC1)C1CCCO1 (configuration not stated) | x | i | x | x | x | x | x | x | x | x
c1cnc2nc3c4ccccc4c4ccccc4c3nc2c1 | x | i | x | x | x | x | x | x | x | x
Oc1[nH]c2ccccc2c1N=Nc1ccccc1 | i | i | i | i | -0.5 | -1.3 | i | i | -0.969 | 13.5
CCc1nc(SCc2nnc(-c3ccc(C)cc3)o2)c2c(C)c(C)sc2n1 | i | x | i | i | -2.2 | -1.6 | i | i | -1.21 | -8.0
CN(C(=O)COC(=O)c1cc(=O)[nH]c2ccccc12)c1ccccc1 | x | i | x | x | x | x | x | x | x | x
COc1cc(Nc2c3ccccc3nc3ccccc23)cc(OC)c1OC | i | i | i | i | -3.0 | 5.3 | x | x | x | x
CCOC(=O)c1c(C)nc2cc(C)cc(C)n12 | i | i | i | i | -1.8 | -0.2 | x | x | x | x
NS(=O)(=O)c1ccc(CCNC(=O)CSc2nc3ccccc3c(=O)n2CC2CCCO2)cc1 (configuration not stated) | i | i | i | i | -2.2 | -1.5 | x | x | x | x
Cc1ccc(CSCC(=O)N(C)CC(=O)Nc2c(Cl)cccc2Cl)cc1 | i | i | i | i | x | x | x | x | x | x
CCCn1c(N2CCC(Cc3ccccc3)CC2)nc2c1c(=O)[nH]c(=O)n2C | i | i | i | i | -2.1 | 0.4 | x | x | x | x
COc1ccc(-c2csc(Nc3cc(C)ccn3)n2)cc1OC | i | i | 25* | i | -3.0 | -0.2 | 23.5%* | i | -0.743 | -10.5
CCOC(=O)c1c(-c2cccs2)csc1NC(=O)C(C)(C)C | i | i | 25* | i | -3.5 | -1.1 | 33.0%* | i | -1.08 | -6.0
O=c1c(-c2ccccc2)nnc2sc(COc3ccc(Br)cc3)nn12 | i | i | i | i | -1.6 | -2.4 | x | x | x | x
CCCN(CCC)CCCNC(=O)Cn1cnc2sc(C)c(S(=O)(=O)N3CCOCC3)c2c1=O | i | i | i | i | -1.7 | -1.9 | x | x | x | x
COc1ccc(S(=O)(=O)N2CCN=C2SCc2cccc(C)c2)cc1 | i | i | 25* | i | -3.4 | -3.1 | i | i | -1.18 | -8.0
CNS(=O)(=O)c1cc(-c2nnc(N3CCOCC3)c3ccccc23)ccc1C | i | i | i | i | x | x | x | x | x | x
O=C(NS(=O)(=O)Nc1ccccn1)c1c[nH]c2ccccc12 | i | i | i | i | -5.2 | -1.6 | x | x | x | x
CC(C)n1ncc2c(C(=O)NCCc3ccc(S(N)(=O)=O)cc3)cc(C3CC3)nc21 | x | i | x | x | x | x | x | x | x | x
Cc1ccc(NC(=O)Cc2nnc(SCC(=O)NC3CCCC3)n2C)c(C)c1 | i | i | i | i | -1.4 | -1.7 | x | x | x | x
CCSc1nc(C)cc(C)c1S(=O)(=O)c1ccccc1C | i | i | 100* | i | 0.0 | -1.3 | i | i | -1.14 | -6.5
SMILES | CHT block | ANO1 activ | ANO1 block | CHT PAM | IMP-1 inh | VIM-2 inhibitor | TMEM16A reconf | HEK293 Ca mobil | YFP-HEK293 quench | ClC-1 rat inh
Oc1ccccc1CNc1cnc2ccccc2c1 | i | i | 100* | i | -3.6 | 0.4 | i | i | -0.962 | -25.5
Cc1ccccc1Cn1ccc(NC(=O)c2cnn3c2NC(c2ccccc2)CC3C(F)(F)F)n1 (configuration not stated) | i | i | 25* | i | -2.7 | -5.5 | i | i | -1.09 | -6.0
COCCNC(=O)c1c(NC(=O)c2nc(SC)ncc2Cl)sc2c1CCCC2 | i | i | i | i | -2.4 | -2.0 | 23.5%* | i | -0.777 | 6.0
CCCCSc1nnc2c(n1)[nH]c1ccccc12 | i | i | 25* | i | 2.6 | -0.1 | i | i | -1.18 | -10.0
O=C(c1ccccc1)c1ccc2cc(O)ccc2c1 | i | i | 25* | i | -3.0 | -1.7 | i | i | -1.05 | -1.5
Cc1cccc(C)c1OCc1cc(C(=O)N2CCN3CCCC3C2)no1 (configuration not stated) | i | i | i | i | -2.9 | -0.6 | x | x | x | x
O=C(c1ccc(Cl)c(S(=O)(=O)N2CCCCC2)c1)N1CCN(c2ccccc2)CC1 | i | i | i | i | -1.5 | -1.0 | x | x | x | x
Cc1cccc2c(SCC(N)=O)nc(-c3ccccc3)nc12 | i | i | 100* | i | -1.8 | -0.3 | i | i | -1.19 | -12.5
CCOC(=O)C1CCN(c2ncnc3c2oc2ccccc23)CC1 | i | i | 100* | i | -3.2 | 0.6 | 22.0%* | i | -0.898 | -16.0
CCOP(=O)(c1c(F)c(F)c(F)c(F)c1F)C(O)c1ccccc1 (configuration not stated) | i | i | 25* | i | -7.2 | -0.9 | 31.0%* | i | -0.981 | -10.0
O=C(Nc1cccc(S(=O)(=O)c2cccc(NC(=O)c3ccco3)c2)c1)c1ccco1 | i | i | 25* | i | -2.2 | -2.2 | 20.5%* | i | -0.907 | -13.5
CCC(=O)Nc1cc(=O)[nH]c2nc(-c3ccc(Cl)cc3)nn12 | i | i | i | i | -1.9 | -2.1 | x | x | x | x
